Data set [1] has as its system HEK293. Nature of the data set: Selectivity ratio of IC50 for rat Nav1.2 expressed in HEK-293 cells to IC50 for human Nav1.7 expressed in HEK-293 cells. The class given is cell-based.
The nature of data set [2]: Retention time of the compound measured over 15 mins at flow rate of 1 mL/min by HPLC.
A short description of data set [3]: Retention time of the compound measured over 30 mins at flow rate of 1 mL/min by HPLC. In kind it is physicochemical. The note with it: 0.5 h. In a few lines:
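Reversed-phase analytical HPLC or LC−MS on a SymmetryShield RP18 column (5 μm, 4.6 × 150 mm). Gradient 10−60% B over 30 min at 1 mL/min; A = 0.1% TFA in water, B = 0.1% TFA in acetonitrile.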

Molecules are shown by their SMILES. Residues, ends and D or L forms follow the SMILES beside them.

Consider `[H][C@]12CSSC[C@@H](C(=O)N[C@@H](CCCCN)C(=O)N[C@@H](CCCCN)C(=O)N[C@@H](CCCCN)C(=O)N[C@@H](CC(C)C)C(=O)N[C@@H](Cc3c[nH]c4ccccc34)C(=O)O)NC(=O)[C@H](Cc3c[nH]c4ccccc34)NC(=O)[C@H](CC(C)C)NC(=O)[C@H](CCCNC(=N)N)NC(=O)[C@]3([H])CSSC[C@]([H])(NC(=O)[C@]([H])([C@@H](C)O)NC(=O)[C@H](Cc4c[nH]c5ccccc45)NC(=O)[C@H](CCSC)NC(=O)[C@H](Cc4c[nH]c5ccccc45)NC(=O)[C@H](CCCCN)NC(=O)[C@H](CCC(N)=O)NC(=O)[C@@H](NC(=O)[C@@H](N)Cc4ccc(O)cc4)CSSC[C@]([H])(NC1=O)C(=O)N[C@@H](CCC(=O)O)C(=O)NCC(=O)N[C@@H](CC(C)C)C(=O)N[C@@H](C(C)C)C(=O)N3)C(=O)N[C@@H](CC(=O)O)C(=O)N[C@@H](CO)C(=O)N[C@@H](C)C(=O)N[C@@H](CCCNC(=N)N)C(=O)N[C@@H](CCCCN)C(=O)N2` (HELM PEPTIDE1{Y.C.Q.K.W.M.W.T.C.D.S.A.R.K.C.C.E.G.L.V.C.R.L.W.C.K.K.K.L.W}$PEPTIDE1,PEPTIDE1,2:R3-16:R3|PEPTIDE1,PEPTIDE1,9:R3-21:R3|PEPTIDE1,PEPTIDE1,15:R3-25:R3$$$V2.0), for which the Ratio IC50 in data set [1] is 24. The results for the Retention_time in data set [2] and in data set [3] were 9.86 min and 16.59 min, respectively.

Take `CC[C@H](C)[C@H](NC(=O)[C@](C)(CC(C)C)NC(=O)[C@H](CCCCN)NC(=O)[C@H](CCCCN)NC(=O)[C@H](CCCCN)NC(=O)[C@@H]1CSSC[C@@H]2NC(=O)[C@H](CCCCN)NC(=O)[C@H](CCCNC(=N)N)NC(=O)[C@H](C)NC(=O)[C@H](CO)NC(=O)[C@H](CC(=O)O)NC(=O)[C@@H]3CSSC[C@H](NC(=O)[C@H](C(C)C)NC(=O)[C@H](CC(C)C)NC(=O)CNC(=O)[C@H](CCC(=O)O)NC(=O)[C@H](CSSC[C@H](NC(=O)[C@@H](N)Cc4ccc(O)cc4)C(=O)N[C@@H](CCC(N)=O)C(=O)N[C@@H](CCCCN)C(=O)N[C@@H](Cc4c[nH]c5ccccc45)C(=O)N[C@@H](CCSC)C(=O)N[C@@H](Cc4c[nH]c5ccccc45)C(=O)N[C@@H]([C@@H](C)O)C(=O)N3)NC2=O)C(=O)N[C@@H](CCCNC(=N)N)C(=O)N[C@@H](CC(C)C)C(=O)N[C@@H](Cc2c[nH]c3ccccc23)C(=O)N1)C(=O)O` (HELM PEPTIDE1{Y.C.Q.K.W.M.W.T.C.D.S.A.R.K.C.C.E.G.L.V.C.R.L.W.C.K.K.K.[CC(C)C[C@](C)(N[*:1])C(=O)[*:2]].I}$PEPTIDE1,PEPTIDE1,2:R3-16:R3|PEPTIDE1,PEPTIDE1,9:R3-21:R3|PEPTIDE1,PEPTIDE1,15:R3-25:R3$$$V2.0): the Ratio IC50 in data set [1] came out at 34.2. Besides, the Retention_time was 9.03 min in data set [2] and 14.87 min in data set [3].

In the case of `[H][C@]12CSSC[C@@H](C(=O)N[C@@H](CCCCN)C(=O)N[C@@H](CCCCN)C(=O)N[C@@H](CCCCN)C(=O)N[C@@](C)(CC(C)C)C(=O)N[C@@H](Cc3c[nH]c4ccccc34)C(=O)O)NC(=O)[C@H](Cc3c[nH]c4ccccc34)NC(=O)[C@H](CC(C)C)NC(=O)[C@H](CCCNC(=N)N)NC(=O)[C@]3([H])CSSC[C@]([H])(NC(=O)[C@]([H])([C@@H](C)O)NC(=O)[C@H](Cc4c[nH]c5ccccc45)NC(=O)[C@H](CCSC)NC(=O)[C@H](Cc4c[nH]c5ccccc45)NC(=O)[C@H](CCCCN)NC(=O)[C@H](CCC(N)=O)NC(=O)[C@@H](NC(=O)[C@@H](N)Cc4ccc(O)cc4)CSSC[C@]([H])(NC1=O)C(=O)N[C@@H](CCC(=O)O)C(=O)NCC(=O)N[C@@H](CC(C)C)C(=O)N[C@@H](C(C)C)C(=O)N3)C(=O)N[C@@H](CC(=O)O)C(=O)N[C@@H](CO)C(=O)N[C@@H](C)C(=O)N[C@@H](CCCNC(=N)N)C(=O)N[C@@H](CCCCN)C(=O)N2` (HELM PEPTIDE1{Y.C.Q.K.W.M.W.T.C.D.S.A.R.K.C.C.E.G.L.V.C.R.L.W.C.K.K.K.[CC(C)C[C@](C)(N[*:1])C(=O)[*:2]].W}$PEPTIDE1,PEPTIDE1,2:R3-16:R3|PEPTIDE1,PEPTIDE1,9:R3-21:R3|PEPTIDE1,PEPTIDE1,15:R3-25:R3$$$V2.0), in data set [1], the Ratio IC50 is 3.5. The Retention_time in data set [2] is 9.28 min; in data set [3], 15.29 min.

In the case of `[H][C@]12CSSC[C@@H](C(=O)N[C@@H](CCCCN)C(=O)N[C@@H](CCCCN)C(=O)N[C@@H](CCCCN)C(=O)N(C)[C@@H](CC(C)C)C(=O)N[C@H](C(=O)O)[C@@H](C)CC)NC(=O)[C@H](Cc3c[nH]c4ccccc34)NC(=O)[C@H](CC(C)C)NC(=O)[C@H](CCCNC(=N)N)NC(=O)[C@]3([H])CSSC[C@]([H])(NC(=O)[C@]([H])([C@@H](C)O)NC(=O)[C@H](Cc4c[nH]c5ccccc45)NC(=O)[C@H](CCSC)NC(=O)[C@H](Cc4c[nH]c5ccccc45)NC(=O)[C@H](CCCCN)NC(=O)[C@H](CCC(N)=O)NC(=O)[C@@H](NC(=O)[C@@H](N)Cc4ccc(O)cc4)CSSC[C@]([H])(NC1=O)C(=O)N[C@@H](CCC(=O)O)C(=O)NCC(=O)N[C@@H](CC(C)C)C(=O)N[C@@H](C(C)C)C(=O)N3)C(=O)N[C@@H](CC(=O)O)C(=O)N[C@@H](CO)C(=O)N[C@@H](C)C(=O)N[C@@H](CCCNC(=N)N)C(=O)N[C@@H](CCCCN)C(=O)N2` (HELM PEPTIDE1{Y.C.Q.K.W.M.W.T.C.D.S.A.R.K.C.C.E.G.L.V.C.R.L.W.C.K.K.K.[meL].I}$PEPTIDE1,PEPTIDE1,2:R3-16:R3|PEPTIDE1,PEPTIDE1,9:R3-21:R3|PEPTIDE1,PEPTIDE1,15:R3-25:R3$$$V2.0), in data set [1], the Ratio IC50 was determined as 2.8. Further, the Retention_time in data set [2] is reported as 8.79 min; in data set [3], 14.4 min.

`CSCC[C@@H]1NC(=O)[C@H](Cc2c[nH]c3ccccc23)NC(=O)[C@H](CCCCN)NC(=O)[C@H](CCC(N)=O)NC(=O)[C@@H](NC(=O)[C@@H](N)Cc2ccc(O)cc2)CSSC[C@@H]2NC(=O)[C@@H]3CSSC[C@@H](C(=O)N[C@@H](CCCCN)C(=O)N[C@@H](CCCCN)C(=O)N[C@@H](CCCCN)C(=O)N(C)[C@@H](CC(C)C)C(=O)N[C@@H](Cc4c[nH]c5ccccc45)C(=O)O)NC(=O)[C@H](Cc4c[nH]c5ccccc45)NC(=O)[C@H](CC(C)C)NC(=O)[C@H](CCCNC(=N)N)NC(=O)[C@H](CSSC[C@H](NC(=O)[C@H]([C@@H](C)O)NC(=O)[C@H](Cc4c[nH]c5ccccc45)NC1=O)C(=O)N[C@@H](CC(=O)O)C(=O)N[C@@H](CO)C(=O)N[C@@H](C)C(=O)N[C@@H](CCCNC(=N)N)C(=O)N[C@@H](CCCCN)C(=O)N3)NC(=O)[C@H](C(C)C)NC(=O)[C@H](CC(C)C)NC(=O)CNC(=O)[C@H](CCC(=O)O)NC2=O` (HELM PEPTIDE1{Y.C.Q.K.W.M.W.T.C.D.S.A.R.K.C.C.E.G.L.V.C.R.L.W.C.K.K.K.[meL].W}$PEPTIDE1,PEPTIDE1,2:R3-16:R3|PEPTIDE1,PEPTIDE1,9:R3-21:R3|PEPTIDE1,PEPTIDE1,15:R3-25:R3$$$V2.0): the Ratio IC50 in data set [1] is 2.8. In addition, the Retention_time in data set [2] came out at 9.04 min; in data set [3], 15.1 min.

Source of the values: ChEMBL document CHEMBL3351726 (J Med Chem, 2014).
